Results from different studies.
JAK2 JH1: Tyrosine-protein kinase JAK2, JH1 (JAK2, Homo sapiens, UniProt O60674)
JAK2: Tyrosine-protein kinase JAK2 (JAK2, Homo sapiens, UniProt O60674)

| SMILES | target | test | setting | endpoint | result |
| --- | --- | --- | --- | --- | --- |
| c1cnn2ncc(-c3ccnc(N4CCC45COC5)n3)c2c1 | JAK2 JH1 | cell-free assay | 1 µM | remaining signal | 74% |
| Cc1ccc(Nc2nccc(N(C)c3ccc4c(C)n(C)nc4c3)n2)cc1S(N)(=O)=O | JAK2 | enzyme activity, inhibitor | 10 µM | inhibition | 36% |
| O=C(NCCCNc1ccnc(Nc2cccc(NC(=O)N3CCCC3)c2)n1)C1CCC1 | JAK2 | enzyme activity, inhibitor, radiometric | 1 µM | remaining activity | 88% |
| CNC(=O)c1cc(Oc2ccc(NC(=O)Nc3ccc(Cl)c(C(F)(F)F)c3)cc2)ccn1 | JAK2 | cell-free assay | 0.5 µM | remaining signal | 98.2% |
| COc1cccc(CNC(=O)c2nc3scc(COCc4ccc(C(=O)O)cc4)c3c(=O)[nH]2)c1 | JAK2 JH1 | cell-free assay, competition with immobilised ligand | 1 µM | remaining binding | 100% |
| Cc1ccc(NC(=O)c2ccc(CN3CCN(C)CC3)cc2)cc1Nc1nc(-c2cccnc2)cs1 | JAK2 | cell-free assay | 0.5 µM | remaining signal | 96.3% |
| O=C(NCCCC1CCCCC1)c1ccc(CNC(=O)c2cnn(-c3ccccc3)c2C(F)(F)F)cc1 | JAK2 JH1 | cell-free assay, competition with immobilised ligand | 0.1 µM | remaining binding | 100% |
| CCCS(=O)(=O)Nc1ccc(F)c(C(=O)c2c[nH]c3ncc(-c4ccc(Cl)cc4)cc23)c1F | JAK2 | enzyme activity, inhibitor | 1 µM | inhibition | < 10% |
| COc1cc2ncnc(Nc3ccc(Oc4ccccc4)c(C)c3C)c2cc1OC | JAK2 JH1 | enzyme activity, inhibitor | 1 µM | inhibition | -2% |
| Cc1nn(CC(F)(F)F)cc1Nc1ncc(C2CC2)c(NCc2ccc(S(N)(=O)=O)cc2)n1 | JAK2 | enzyme activity, inhibitor, radiometric | 1 µM | remaining activity | 100% |
| CCOc1cc(-c2nncn2C)ccc1Nc1ncc2cc(C)nc(NCC(C)(C)C)c2n1 | JAK2 | enzyme activity, inhibitor, FRET | 1 µM | inhibition | < 15% |
| CC(=O)N1CCC(c2ccc(C(=O)NC(=N)N)cc2C(F)(F)F)CC1 | JAK2 JH1 | cell-free assay, competition with immobilised ligand | 1 µM | remaining binding | 100% |
| N#CCCc1ccc2c(c1)-c1[nH]c3ccc([N+](=O)[O-])cc3c1CC(=O)N2 | JAK2 | cell-free assay | 0.5 µM | remaining signal | 93% |
| C[C@@H]1CCN(c2nccc(-c3cnn4ncccc34)n2)C1 | JAK2 JH1 | cell-free assay | 1 µM | remaining signal | 90% |
| Cc1nn(CC(F)(F)F)cc1Nc1ncc(Br)c(NCCCNC(=O)C2CCC2)n1 | JAK2 | enzyme activity, inhibitor, radiometric | 1 µM | remaining activity | 67% |
| CCS(=O)(=O)c1cc2cc(C[C@@](O)(CC(C)(C)c3ccc(F)cc3C(N)=O)C(F)(F)F)[nH]c2cn1 | JAK2 JH1 | cell-free assay, competition with immobilised ligand | 1 µM | remaining binding | 100% |
| CN1CC(Oc2cnc(C#N)cc2-c2ccn3nc(NC(=O)C4CC4)cc3c2)C1 | JAK2 | enzyme activity, inhibitor | 1 µM | inhibition | -20% |

| SMILES | target | test | setting | endpoint | result |
| --- | --- | --- | --- | --- | --- |
| C=CC(=O)Nc1cc(Nc2nccc(Nc3cc(Cl)c(F)cc3C(C)(C)O)n2)c(OC)cc1N1CC[C@@H](N(C)C)C1 | JAK2 | enzyme activity, inhibitor | 1 µM | inhibition | 2% |
| COc1cc2ncnc(Nc3ccc(Oc4ccccc4)cc3C)c2cc1OC | Tyrosine-protein kinase JAK2, JH1 (JAK2, Homo sapiens, UniProt O60674, V617F) | enzyme activity, inhibitor | 1 µM | inhibition | -11% |
| CS(=O)(=O)Nc1cccc(-c2csc(NC(=O)CSc3nc4nccnc4c(=O)n3CCc3ccccc3)n2)c1 | JAK2 | enzyme activity, inhibitor | 10 µM | inhibition | -7% |
| COCCOc1nc(-c2ccc(Cl)nc2)nc2c1CN(C(=O)c1ncn3ccccc13)CC2 | JAK2 JH1 | cell-free assay, competition with immobilised ligand | 0.1 µM | remaining binding | 100% |
| Cc1nn(CC(F)(F)F)cc1Nc1ncc(C2CC2)c(NCCCNC(=O)C2CCC2)n1 | JAK2 | enzyme activity, inhibitor, radiometric | 1 µM | remaining activity | 99% |
| O=C1CCc2cc(Nc3cc(OC4CCOCC4)c([N+](=O)[O-])cc3Cl)ccc2N1 | JAK2 JH1 | cell-free assay, competition with immobilised ligand | 1 µM | remaining binding | 100% |
| O=C(NCCCNc1nc(Nc2cccc(NC(=O)N3CCCC3)c2)ncc1C1CC1)C1CCC1 | JAK2 | enzyme activity, inhibitor, radiometric | 1 µM | remaining activity | 68% |
| FC(F)(F)Oc1cccc(-c2cnc3ccc(-c4ccncc4)nn23)c1 | JAK2 | enzyme activity, inhibitor, radiometric | 5 µM | activity vs control | 72% |
| O=C(CSc1nc2nccnc2c(=O)n1CCc1ccccc1)Nc1nccs1 | JAK2 | enzyme activity, inhibitor | 10 µM | inhibition | -4% |
| CCN(CC)CCNC(=O)c1c(C)[nH]c(/C=C2\C(=O)Nc3ccc(F)cc32)c1C | JAK2 | cell-free assay | 0.5 µM | remaining signal | 88.8% |
| Cc1nn(CC(F)(F)F)cc1Nc1ncc(Br)c(NCCc2cnc[nH]2)n1 | JAK2 | enzyme activity, inhibitor, radiometric | 1 µM | remaining activity | 106% |
| Cc1ccc(NC(=O)c2ccc(C)c(C(F)(F)F)c2)cc1C#Cc1nn(C2CCC(O)CC2)c2ncnc(N)c12 (stereo not drawn) | JAK2 | cell-free assay | 10 µM | remaining signal | 64% |
| NS(=O)(=O)c1cc(NC(=O)C2(c3ccccc3Cl)CC2)ccc1Oc1cccc(Cl)c1 | JAK2 JH1 | cell-free assay, competition with immobilised ligand | 1 µM | remaining binding | 100% |
| COc1cc2nccc(Oc3ccc(NC(=O)c4c5n(n(-c6ccc(F)cc6)c4=O)CCCC5)cc3)c2cc1OC | JAK2 | enzyme activity, inhibitor | 0.1 µM | inhibition | 10% |
| Cc1nn(CC(F)(F)F)cc1Nc1nccc(NCc2ccc(S(N)(=O)=O)cc2)n1 | JAK2 | enzyme activity, inhibitor, radiometric | 1 µM | remaining activity | 95% |
| CN([C@@H]1CCc2c(CC(=O)O)c3cc(S(C)(=O)=O)ccc3n2C1)S(=O)(=O)c1ccc(F)cc1 | JAK2 JH1 | cell-free assay, competition with immobilised ligand | 1 µM | remaining binding | 100% |
